Laboratory results as given in ChEMBL document CHEMBL1275592, “AmpN-AmpG operon is essential for expression of L1 and L2 beta-lactamases in Stenotrophomonas maltophilia” (2010).
Values after ≈ are worked out from the molar mass of the structure shown.

Assays:
[1] = target: T1, Catechol 2,3-dioxygenase (Stenotrophomonas maltophilia) (UniProt A7LB47); assay: Induction of catechol 2,3-dioxygenase activity in ampN deficient Stenotrophomonas maltophilia KJ harboring pRK-NG and ampG gene with xylE-Gmomega cassette insertion at 20 ug/ml
T1 sequence (whole entry): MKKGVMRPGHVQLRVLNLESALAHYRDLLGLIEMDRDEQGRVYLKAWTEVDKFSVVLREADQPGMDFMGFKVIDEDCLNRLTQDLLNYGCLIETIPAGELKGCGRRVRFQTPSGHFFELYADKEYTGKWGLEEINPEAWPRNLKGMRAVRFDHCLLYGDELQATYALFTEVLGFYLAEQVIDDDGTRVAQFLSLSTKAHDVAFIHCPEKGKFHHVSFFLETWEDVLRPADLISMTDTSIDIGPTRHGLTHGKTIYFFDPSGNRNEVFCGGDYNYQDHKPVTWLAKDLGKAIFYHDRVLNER
In short: (§1)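 C23O (xylE product) activity assayed in intact cells, with cefuroxime 20 μg/ml as inducer. Rate calculated with extinction coefficient 44,000 M−1 cm−1. One unit (Uc) converts 1 nmol substrate/min. Specific activity given as Uc/OD450. Plasmids were introduced into S. maltophilia by conjugation and confirmed by colony PCR.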

[2] = system: Stenotrophomonas maltophilia; assay: Antimicrobial activity against Stenotrophomonas maltophilia KJN2 harboring pRK415 plasmid and ampN with xylE-Gmomega cassette insertion by agar dilution method; type: functional
In short: (§2)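 MICs were determined in triplicate by standard 2-fold serial agar dilution, following CLSI guidelines.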

[3] = system: Stenotrophomonas maltophilia; assay: Induction of beta lactamase activity in Stenotrophomonas maltophilia KJN2 harboring pRK415 and ampN with xylE-Gmomega cassette insertion at 20 ug/ml
In short: (§3)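 Cells were induced with cefuroxime at 20 μg/ml. β-Lactamase activity was measured as nitrocefin hydrolysis at 486 nm, using ε 20,500 M−1 cm−1. Specific activity is nmol nitrocefin hydrolysed/min/mg protein. Protein was measured by dye-binding assay against a BSA standard. Basal and induced activities are both reported.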

[4] = system: Stenotrophomonas maltophilia; assay: Induction of beta lactamase activity in Stenotrophomonas maltophilia KJN2 harboring pRK-G and ampN with xylE-Gmomega cassette insertion at 20 ug/ml; in short: as §3
[5] = system: Stenotrophomonas maltophilia; assay: Induction of beta-lactamase activity in ampN deficient Stenotrophomonas maltophilia KJ at 20 ug/ml; in short: as §3
[6] = system: Stenotrophomonas maltophilia; assay: Induction of beta-lactamase activity in Stenotrophomonas maltophilia KJ harboring pRK415 plasmid at 20 ug/ml; in short: as §3
[7] = system: Stenotrophomonas maltophilia; assay: Antimicrobial activity against ampN deficient Stenotrophomonas maltophilia KJ by agar dilution method; type: functional; in short: as §2
[8] = system: Stenotrophomonas maltophilia; assay: Induction of beta-lactamase activity in Stenotrophomonas maltophilia KJN1 harboring ampN with xylE-Gmomega cassette insertion at 20 ug/ml; in short: as §3
[9] = system: Stenotrophomonas maltophilia; assay: Antimicrobial activity against Stenotrophomonas maltophilia KJG harboring ampG with xylE-Gmomega cassette insertion by agar dilution method; type: functional; in short: as §2
[10] = target: T1, Catechol 2,3-dioxygenase (Stenotrophomonas maltophilia); assay: Induction of catechol 2,3-dioxygenase activity in Stenotrophomonas maltophilia KJ harboring pRKF3 plasmid at 20 ug/ml; in short: as §1
[11] = system: Stenotrophomonas maltophilia; assay: Antimicrobial activity against Stenotrophomonas maltophilia KJN2 harboring ampN with xylE-Gmomega cassette insertion by agar dilution method; type: functional; in short: as §2
[12] = system: Stenotrophomonas maltophilia; assay: Induction of beta lactamase activity in Stenotrophomonas maltophilia KJN2 harboring pRK-EcG and ampN with xylE-Gmomega cassette insertion at 20 ug/ml; in short: as §3
[13] = target: T1, Catechol 2,3-dioxygenase (Stenotrophomonas maltophilia); assay: Induction of catechol 2,3-dioxygenase activity in ampN deficient Stenotrophomonas maltophilia KJ harboring pRK-N and ampG gene with xylE-Gmomega cassette insertion at 20 ug/ml; in short: as §1
[14] = system: Stenotrophomonas maltophilia; assay: Antimicrobial activity against ampN deficient Stenotrophomonas maltophilia KJ harboring ampG with xylE-Gmomega cassette insertion by agar dilution method; type: functional; in short: as §2
[15] = target: T1, Catechol 2,3-dioxygenase (Stenotrophomonas maltophilia); assay: Induction of catechol 2,3-dioxygenase activity in Stenotrophomonas maltophilia KJ harboring pRKF4 plasmid at 20 ug/ml; in short: as §1
[16] = system: Stenotrophomonas maltophilia; assay: Antimicrobial activity against Stenotrophomonas maltophilia KJN2 harboring pRK-NG plasmid and ampN with xylE-Gmomega cassette insertion by agar dilution method; type: functional; in short: as §2
[17] = system: Stenotrophomonas maltophilia; assay: Antimicrobial activity against Stenotrophomonas maltophilia KJN2 harboring pRK-EcG plasmid and ampN with xylE-Gmomega cassette insertion by agar dilution method; type: functional; in short: as §2
[18] = system: Stenotrophomonas maltophilia; assay: Induction of beta-lactamase activity in Stenotrophomonas maltophilia KJG harboring ampG with xylE-Gmomega cassette insertion at 20 ug/ml; in short: as §3
[19] = system: Stenotrophomonas maltophilia; assay: Antimicrobial activity against Stenotrophomonas maltophilia KJN2 harboring pRK-G plasmid and ampN with xylE-Gmomega cassette insertion by agar dilution method; type: functional; in short: as §2
[20] = target: T1, Catechol 2,3-dioxygenase (Stenotrophomonas maltophilia); assay: Induction of catechol 2,3-dioxygenase activity in Stenotrophomonas maltophilia KJN2 harboring ampN with xylE-Gmomega cassette insertion at 20 ug/ml; in short: as §1
[21] = target: T1, Catechol 2,3-dioxygenase (Stenotrophomonas maltophilia); assay: Induction of catechol 2,3-dioxygenase activity in Stenotrophomonas maltophilia KJ harboring pRKF2 plasmid at 20 ug/ml; in short: as §1
[22] = target: T1, Catechol 2,3-dioxygenase (Stenotrophomonas maltophilia); assay: Induction of catechol 2,3-dioxygenase activity in ampN deficient Stenotrophomonas maltophilia KJ harboring pRK415 and ampG gene with xylE-Gmomega cassette insertion at 20 ug/ml; in short: as §1
[23] = target: T1, Catechol 2,3-dioxygenase (Stenotrophomonas maltophilia); assay: Induction of catechol 2,3-dioxygenase activity in Stenotrophomonas maltophilia KJ harboring pRKF6 plasmid at 20 ug/ml; in short: as §1
[24] = target: T1, Catechol 2,3-dioxygenase (Stenotrophomonas maltophilia); assay: Induction of catechol 2,3-dioxygenase activity in ampN deficient Stenotrophomonas maltophilia KJ harboring ampG gene with xylE-Gmomega cassette insertion at 20 ug/ml; in short: as §1
[25] = target: T1, Catechol 2,3-dioxygenase (Stenotrophomonas maltophilia); assay: Induction of catechol 2,3-dioxygenase activity in Stenotrophomonas maltophilia KJN1 harboring ampN with xylE-Gmomega cassette insertion at 20 ug/ml; in short: as §1
[26] = system: Stenotrophomonas maltophilia; assay: Induction of beta lactamase activity in Stenotrophomonas maltophilia KJN2 harboring pRK-NG and ampN with xylE-Gmomega cassette insertion at 20 ug/ml; in short: as §3
[27] = target: T1, Catechol 2,3-dioxygenase (Stenotrophomonas maltophilia); assay: Induction of catechol 2,3-dioxygenase activity in ampN deficient Stenotrophomonas maltophilia KJ harboring pRK-G and ampG gene with xylE-Gmomega cassette insertion at 20 ug/ml; in short: as §1
[28] = target: T1, Catechol 2,3-dioxygenase (Stenotrophomonas maltophilia); assay: Induction of catechol 2,3-dioxygenase activity in Stenotrophomonas maltophilia KJ harboring pRK415 plasmid at 20 ug/ml; in short: as §1
[29] = system: Stenotrophomonas maltophilia; assay: Induction of beta-lactamase activity in ampN deficient Stenotrophomonas maltophilia KJ harboring ampG gene with xylE-Gmomega cassette insertion at 20 ug/ml; in short: as §3
[30] = system: Stenotrophomonas maltophilia; assay: Antimicrobial activity against Stenotrophomonas maltophilia KJN1 harboring ampN with xylE-Gmomega cassette insertion by agar dilution method; type: functional; in short: as §2
[31] = target: T1, Catechol 2,3-dioxygenase (Stenotrophomonas maltophilia); assay: Induction of catechol 2,3-dioxygenase activity in Stenotrophomonas maltophilia KJG harboring ampG with xylE-Gmomega cassette insertion at 20 ug/ml; in short: as §1
[32] = target: T1, Catechol 2,3-dioxygenase (Stenotrophomonas maltophilia); assay: Induction of catechol 2,3-dioxygenase activity in Stenotrophomonas maltophilia KJ harboring pRKF5 plasmid at 20 ug/ml; in short: as §1
[33] = system: Stenotrophomonas maltophilia; assay: Antimicrobial activity against Stenotrophomonas maltophilia KJ by agar dilution method; type: functional; in short: as §2
[34] = system: Stenotrophomonas maltophilia; assay: Induction of beta-lactamase activity in Stenotrophomonas maltophilia KJ harboring pRK-NG plasmid at 20 ug/ml; in short: as §3
[35] = target: T1, Catechol 2,3-dioxygenase (Stenotrophomonas maltophilia); assay: Induction of catechol 2,3-dioxygenase activity in Stenotrophomonas maltophilia KJ harboring pRKF1 plasmid at 20 ug/ml; in short: as §1
[36] = system: Stenotrophomonas maltophilia; assay: Induction of beta-lactamase activity in Stenotrophomonas maltophilia KJ at 20 ug/ml
In short: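 Cefuroxime 20 μg/ml added as inducer. β-lactamase activity read by nitrocefin hydrolysis at 486 nm (ε 20,500 M−1 cm−1). Specific activity given as nmol nitrocefin hydrolyzed/min/mg protein. Protein measured by Bio-Rad assay against a BSA standard. L1 versus L2 split by the modified nitrocefin-EDTA method.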

[37] = system: Stenotrophomonas maltophilia; assay: Induction of beta-lactamase activity in Stenotrophomonas maltophilia KJN2 harboring ampN with xylE-Gmomega cassette insertion at 20 ug/ml; in short: as §3
[38] = system: Stenotrophomonas maltophilia; assay: Antimicrobial activity against Stenotrophomonas maltophilia KJ harboring pRK415 plasmid by agar dilution method; type: functional; in short: as §2
[39] = system: Stenotrophomonas maltophilia; assay: Antimicrobial activity against Stenotrophomonas maltophilia KJ harboring pRK-NG plasmid by agar dilution method; type: functional; in short: as §2

`CO/N=C(\C(=O)N[C@@H]1C(=O)N2C(C(=O)O)=C(COC(N)=O)CS[C@H]12)c1ccco1` [CEFUROXIME] gave an Activity (nmol/min/OD450) [1] of 5, an MIC [2] of 32 µg/mL (≈ 75.4 µM) and an Activity [3] of 18 U/mg. It also gave an Activity [4] of 12 U/mg, an Activity [5] of 6 U/mg and an Activity [6] of 1740 U/mg. The MIC [7] was 32 µg/mL (≈ 75.4 µM), the Activity [8] was 5 U/mg and the MIC [9] was 32 µg/mL (≈ 75.4 µM). The Activity (nmol/min/OD450) [10] was 6, the MIC [11] was 32 µg/mL (≈ 75.4 µM) and the Activity [12] was 882 U/mg. For the same compound, the Activity (nmol/min/OD450) [13] was 5, the MIC [14] was 32 µg/mL (≈ 75.4 µM) and the Activity (nmol/min/OD450) [15] was 45. The MIC [16] was > 1020 µg/mL, the MIC [17] was > 1020 µg/mL and the Activity [18] was 6 U/mg. It also gave an MIC [19] of 64 µg/mL (≈ 151 µM), an Activity (nmol/min/OD450) [20] of 39 and an Activity (nmol/min/OD450) [21] of 50. It also gave an Activity (nmol/min/OD450) [22] of 5, an Activity (nmol/min/OD450) [23] of 8 and an Activity (nmol/min/OD450) [24] of 4. The Activity (nmol/min/OD450) [25] was 4, the Activity [26] was 1450 U/mg and the Activity (nmol/min/OD450) [27] was 4. The Activity (nmol/min/OD450) [28] was 0, the Activity [29] was 3 U/mg and the MIC [30] was 32 µg/mL (≈ 75.4 µM). For the same compound, the Activity (nmol/min/OD450) [31] was 41, the Activity (nmol/min/OD450) [32] was 6 and the MIC [33] was > 1020 µg/mL. For the same compound, the Activity [34] was 1620 U/mg, the Activity (nmol/min/OD450) [35] was 6 and the Activity [36] was 1520 U/mg. For the same compound, the Activity [37] was 5 U/mg.

Work on `CO[C@@]1(NC(=O)Cc2cccs2)C(=O)N2C(C(=O)O)=C(COC(N)=O)CS[C@@H]21` [CEFOXITIN] yielded an MIC [2] of 32 µg/mL (≈ 74.9 µM), an MIC [7] of 32 µg/mL (≈ 74.9 µM) and an MIC [9] of 32 µg/mL (≈ 74.9 µM). The MIC [11] was 32 µg/mL (≈ 74.9 µM), the MIC [38] was 1020 µg/mL (≈ 2400 µM) and the MIC [14] was 32 µg/mL (≈ 74.9 µM). The MIC [39] was 1020 µg/mL (≈ 2400 µM), the MIC [16] was 1020 µg/mL (≈ 2400 µM) and the MIC [17] was 1020 µg/mL (≈ 2400 µM). It also gave an MIC [19] of 64 µg/mL (≈ 150 µM), an MIC [30] of 32 µg/mL (≈ 74.9 µM) and an MIC [33] of 1020 µg/mL (≈ 2400 µM).
